{
  "source": "ChEMBL document CHEMBL4390639",
  "about": "“Design, Synthesis, and Biological Evaluation of Novel Allosteric Protein Disulfide Isomerase Inhibitors” (J Med Chem, 2019)",
  "key": {"U-87 MG [1]": {"tested_on": "U-87 MG", "assay": "Cytotoxicity against human U87MG cells assessed as inhibition of cell proliferation at 10 uM measured after 24 hrs treatment followed by 10 days by colony formation assay relative to control"}, "A 172 [2]": {"tested_on": "A 172", "assay": "Induction of morphological changes in human A172 cells assessed as membrane blebbing at 11 uM measured after 48 hrs by Giemsa-staining based microscopic analysis", "assay_type": "functional, cell-based"}, "A 172 [3]": {"tested_on": "A 172", "assay": "Antimigratory activity against human A172 cells at 10 uM measured after 4 hrs by Giemsa staining based transwell migration assay", "assay_type": "functional, cell-based", "procedure,_shortened": "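A172 cells (1 x 10^5) were treated with compound and seeded into inserts with 8.0 μm PET membrane in serum-free medium. DMEM with 10% FBS was in the lower well; wells without FBS served as control. After 4 h, migrated cells were Giemsa-stained and imaged at 10X, 5 fields per well.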"}, "U-87 MG [4]": {"tested_on": "U-87 MG", "assay": "Down regulation of NFIA gene expression in human U87MG cells at 10 uM incubated for 4 hrs followed by bromouridine addition during last 30 mins of incubation by TRIzol-reagent based Bru-Seq analysis relative to control", "assay_type": "functional, U-87MG ATCC", "procedure,_shortened": "(§1)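 Nascent transcription (Bru-seq) in U87MG cells: treatment at 10 μM for 4 h, with 2 mM bromouridine added for the final 30 min. Total RNA isolated with TRIzol; Bru-labelled RNA captured using anti-BrdU antibody on magnetic beads, then sequenced. Transcript traces reported as RPKM compared with DMSO-treated cells. Single experiment.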"}, "U-87 MG [5]": {"tested_on": "U-87 MG", "assay": "Down regulation of RAD51 gene expression in human U87MG cells at 10 uM incubated for 4 hrs followed by bromouridine addition during last 30 mins of incubation by TRIzol-reagent based Bru-Seq analysis", "assay_type": "functional, cell-based", "conditions": "U-87MG ATCC", "procedure,_shortened": "as §1"}, "U-87 MG [6]": {"tested_on": "U-87 MG", "assay": "Down regulation of C11orf87 gene expression in human U87MG cells at 10 uM incubated for 4 hrs followed by bromouridine addition during last 30 mins of incubation by TRIzol-reagent based Bru-Seq analysis relative to control", "assay_type": "functional, U-87MG ATCC"}, "U-87 MG [7]": {"tested_on": "U-87 MG", "assay": "Down regulation of E2F1 gene expression in human U87MG cells at 10 uM incubated for 4 hrs followed by bromouridine addition during last 30 mins of incubation by TRIzol-reagent based Bru-Seq analysis", "assay_type": "functional, cell-based", "conditions": "U-87MG ATCC"}, "U-87 MG [8]": {"tested_on": "U-87 MG", "assay": "Up regulation of SESN2 gene expression in human U87MG cells at 10 uM incubated for 4 hrs followed by bromouridine addition during last 30 mins of incubation by TRIzol-reagent based Bru-Seq analysis relative to control", "assay_type": "functional, U-87MG ATCC", "procedure,_shortened": "(§2)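 U87MG cells exposed to compound or DMSO vehicle for 4 h, with 2 mM bromouridine added for the final 30 min. Total RNA isolated with TRIzol; Bru-labelled nascent RNA captured on anti-BrdU antibody-conjugated magnetic beads and sequenced. Transcript abundance expressed as RPKM relative to DMSO. Experiment performed once.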"}, "U-87 MG [9]": {"tested_on": "U-87 MG", "assay": "Down regulation of FKBP7 gene expression in human U87MG cells at 10 uM incubated for 4 hrs followed by bromouridine addition during last 30 mins of incubation by TRIzol-reagent based Bru-Seq analysis relative to control", "assay_type": "functional, U-87MG ATCC"}, "U-87 MG [10]": {"tested_on": "U-87 MG", "assay": "Up regulation of SLC7A11 gene expression in human U87MG cells at 10 uM incubated for 4 hrs followed by bromouridine addition during last 30 mins of incubation by TRIzol-reagent based Bru-Seq analysis relative to control", "assay_type": "functional, U-87MG ATCC", "procedure,_shortened": "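U87MG cells treated 4 h with test compound (10 or 16 μM, as per line) or DMSO; 2 mM bromouridine added for final 30 min. Total RNA isolated with TRIzol, Bru-labelled nascent RNA captured with anti-BrdU antibody magnetic beads and sequenced; transcript abundance (RPKM) compared with DMSO control. Single experiment.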"}, "U-87 MG [11]": {"tested_on": "U-87 MG", "assay": "Down regulation of DUT gene expression in human U87MG cells at 10 uM incubated for 4 hrs followed by bromouridine addition during last 30 mins of incubation by TRIzol-reagent based Bru-Seq analysis relative to control", "assay_type": "functional, U-87MG ATCC"}, "U-87 MG [12]": {"tested_on": "U-87 MG", "assay": "Up regulation of ADAMTS5 gene expression in human U87MG cells at 10 uM incubated for 4 hrs followed by bromouridine addition during last 30 mins of incubation by TRIzol-reagent based Bru-Seq analysis relative to control", "assay_type": "functional, U-87MG ATCC", "procedure,_shortened": "as §2"}, "U-87 MG [13]": {"tested_on": "U-87 MG", "assay": "Down regulation of CHSY3 gene expression in human U87MG cells at 10 uM incubated for 4 hrs followed by bromouridine addition during last 30 mins of incubation by TRIzol-reagent based Bru-Seq analysis relative to control", "assay_type": "functional, U-87MG ATCC"}, "U-87 MG [14]": {"tested_on": "U-87 MG", "assay": "Up regulation of HSPA1B gene expression in human U87MG cells at 16 uM incubated for 4 hrs followed by bromouridine addition during last 30 mins of incubation by TRIzol-reagent based Bru-Seq analysis relative to control", "assay_type": "functional, U-87MG ATCC", "procedure,_shortened": "as §2"}, "U-87 MG [15]": {"tested_on": "U-87 MG", "assay": "Down regulation of C8orf4 gene expression in human U87MG cells at 16 uM incubated for 4 hrs followed by bromouridine addition during last 30 mins of incubation by TRIzol-reagent based Bru-Seq analysis relative to control", "assay_type": "functional, U-87MG ATCC", "procedure,_shortened": "as §2"}, "U-87 MG [16]": {"tested_on": "U-87 MG", "assay": "Up regulation of AKR1C1 gene expression in human U87MG cells at 16 uM incubated for 4 hrs followed by bromouridine addition during last 30 mins of incubation by TRIzol-reagent based Bru-Seq analysis relative to control", "assay_type": "functional, U-87MG ATCC", "procedure,_shortened": "as §2"}, "U-87 MG [17]": {"tested_on": "U-87 MG", "assay": "Down regulation of BIRC3 gene expression in human U87MG cells at 16 uM incubated for 4 hrs followed by bromouridine addition during last 30 mins of incubation by TRIzol-reagent based Bru-Seq analysis relative to control", "assay_type": "functional, U-87MG ATCC"}, "U-87 MG [18]": {"tested_on": "U-87 MG", "assay": "Up regulation of PIR gene expression in human U87MG cells at 16 uM incubated for 4 hrs followed by bromouridine addition during last 30 mins of incubation by TRIzol-reagent based Bru-Seq analysis relative to control", "assay_type": "functional, U-87MG ATCC", "procedure,_shortened": "as §2"}, "U-87 MG [19]": {"tested_on": "U-87 MG", "assay": "Up regulation of TXNRD1 gene expression in human U87MG cells at 16 uM incubated for 4 hrs followed by bromouridine addition during last 30 mins of incubation by TRIzol-reagent based Bru-Seq analysis relative to control", "assay_type": "functional, U-87MG ATCC"}, "U-87 MG [20]": {"tested_on": "U-87 MG", "assay": "Down regulation of CTGF gene expression in human U87MG cells at 16 uM incubated for 4 hrs followed by bromouridine addition during last 30 mins of incubation by TRIzol-reagent based Bru-Seq analysis relative to control", "assay_type": "functional, U-87MG ATCC"}, "U-87 MG [21]": {"tested_on": "U-87 MG", "assay": "Down regulation of H1F0 gene expression in human U87MG cells at 16 uM incubated for 4 hrs followed by bromouridine addition during last 30 mins of incubation by TRIzol-reagent based Bru-Seq analysis relative to control", "assay_type": "functional, U-87MG ATCC"}, "U-87 MG [22]": {"tested_on": "U-87 MG", "assay": "Down regulation of KCTD4 gene expression in human U87MG cells at 16 uM incubated for 4 hrs followed by bromouridine addition during last 30 mins of incubation by TRIzol-reagent based Bru-Seq analysis relative to control", "assay_type": "functional, U-87MG ATCC"}, "U-87 MG [23]": {"tested_on": "U-87 MG", "assay": "Down regulation of IL1B gene expression in human U87MG cells at 16 uM incubated for 4 hrs followed by bromouridine addition during last 30 mins of incubation by TRIzol-reagent based Bru-Seq analysis relative to control", "assay_type": "functional, U-87MG ATCC", "procedure,_shortened": "as §2"}, "U-87 MG [24]": {"tested_on": "U-87 MG", "assay": "Down regulation of CSF3 gene expression in human U87MG cells at 16 uM incubated for 4 hrs followed by bromouridine addition during last 30 mins of incubation by TRIzol-reagent based Bru-Seq analysis relative to control", "assay_type": "functional, U-87MG ATCC", "procedure,_shortened": "as §2"}, "U-87 MG [25]": {"tested_on": "U-87 MG", "assay": "Up regulation of VEGFD gene expression in human U87MG cells at 16 uM incubated for 4 hrs followed by bromouridine addition during last 30 mins of incubation by TRIzol-reagent based Bru-Seq analysis relative to control", "assay_type": "functional, U-87MG ATCC"}},
  "note": "Calls of active or inactive are those of the source. The rule behind the calls is not given here.",
  "data": [
    {"smiles": "N#Cc1cccc(/C=C/C(=O)c2ccc(O)cc2)c1", "values": [
      {"measurement": "inhibition at 10 µM", "setting": "U-87 MG [1]", "result": "< 40", "unit": "%"}
    ]},
    {"smiles": "CCCCCN(CCCCC)S(=O)(=O)c1ccc(C(=O)/C=C/c2cccc(O)c2)cc1", "values": [
      {"measurement": "Activity", "setting": "A 172 [2]", "result": "Active"}
    ]},
    {"smiles": "CCCCCN(CCCCC)S(=O)(=O)c1ccc(C(=O)/C=C/c2cccc(C#N)c2)cc1", "values": [
      {"measurement": "Activity", "setting": "A 172 [3]", "result": "Active"},
      {"measurement": "fold change (FC)", "setting": "U-87 MG [4]", "result": 2.4},
      {"measurement": "Activity", "setting": "U-87 MG [5]", "result": "Active"},
      {"measurement": "fold change (FC)", "setting": "U-87 MG [6]", "result": 2.4},
      {"measurement": "Activity", "setting": "U-87 MG [7]", "result": "Active"},
      {"measurement": "fold change (FC)", "setting": "U-87 MG [8]", "result": 26.9},
      {"measurement": "fold change (FC)", "setting": "U-87 MG [9]", "result": 2.4},
      {"measurement": "fold change (FC)", "setting": "U-87 MG [10]", "result": 20.8},
      {"measurement": "fold change (FC)", "setting": "U-87 MG [11]", "result": 2.3},
      {"measurement": "fold change (FC)", "setting": "U-87 MG [12]", "result": 9.6},
      {"measurement": "fold change (FC)", "setting": "U-87 MG [13]", "result": 2.6}
    ]},
    {"smiles": "COC(=O)c1cccc(/C=C/C(=O)c2cccc(O)c2)c1", "values": [
      {"measurement": "fold change (FC)", "setting": "U-87 MG [14]", "result": 10.2},
      {"measurement": "fold change (FC)", "setting": "U-87 MG [15]", "result": 4.7},
      {"measurement": "fold change (FC)", "setting": "U-87 MG [16]", "result": 8.1},
      {"measurement": "fold change (FC)", "setting": "U-87 MG [17]", "result": 3.3},
      {"measurement": "fold change (FC)", "setting": "U-87 MG [18]", "result": 4.3},
      {"measurement": "fold change (FC)", "setting": "U-87 MG [19]", "result": 5.4},
      {"measurement": "fold change (FC)", "setting": "U-87 MG [20]", "result": 3.1},
      {"measurement": "fold change (FC)", "setting": "U-87 MG [21]", "result": 2.7},
      {"measurement": "fold change (FC)", "setting": "U-87 MG [22]", "result": 3},
      {"measurement": "fold change (FC)", "setting": "U-87 MG [23]", "result": 5.5},
      {"measurement": "fold change (FC)", "setting": "U-87 MG [24]", "result": 8.3},
      {"measurement": "fold change (FC)", "setting": "U-87 MG [25]", "result": 6.2}
    ]}
  ]
}
